# Shown are actives, neighbours in structure and some others; about 1.3% of the full set was active somewhere.
# MDM2 E3 inh – Mdm2 E3 ligase (human) inhibition. signal enhancement, % at 5 µM. cell-based MDM2 ubiquitination luciferase reporter, 2 h; 0 = plate control, 100 = twice control, blank-subtracted. 210,000 compounds, 0.11% hits;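 active = signal enhancement of 30% or more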;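 also: luminescence tracks abundance of the self-degrading MDM2-luciferase fusion protein; higher signal means inhibition of MDM2 E3 ligase activity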
# Target sequence (Q00987 whole entry, looked up, the tested form may be a part): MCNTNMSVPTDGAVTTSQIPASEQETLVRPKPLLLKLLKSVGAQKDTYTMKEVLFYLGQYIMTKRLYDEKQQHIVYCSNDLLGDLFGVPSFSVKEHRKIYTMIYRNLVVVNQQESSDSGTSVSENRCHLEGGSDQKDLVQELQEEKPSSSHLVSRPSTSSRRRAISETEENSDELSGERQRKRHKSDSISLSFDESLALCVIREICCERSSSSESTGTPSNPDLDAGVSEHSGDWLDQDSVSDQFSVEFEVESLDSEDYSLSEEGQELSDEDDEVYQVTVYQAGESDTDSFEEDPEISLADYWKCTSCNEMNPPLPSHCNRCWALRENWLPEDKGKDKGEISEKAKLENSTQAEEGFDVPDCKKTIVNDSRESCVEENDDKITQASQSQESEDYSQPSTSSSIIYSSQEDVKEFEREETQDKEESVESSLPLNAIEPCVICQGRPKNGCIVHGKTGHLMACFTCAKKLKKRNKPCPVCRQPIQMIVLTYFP
#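 Material: stable MDM2–luciferase fusion reporter cells / Quantity: 2000 cells/well / Dosing: single 5 µM compound dose, 0.2% final DMSO / Buffer or medium: DMEM / Schedule: 4 h cell settling then 2 h compound exposure, 37 °C / Detection: luminescence with SteadyLite reagent, 15 min at room temperature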
# Pf gamet viab – inhibitors of late stage P. falciparum gametocyte viability; P. falciparum stage V gametocytes, ATP luminescence, 24 h; inhibition, % at 10.9 µM; 150,000 compounds, 0.065% hits; AID 743093;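 active = inhibition above the mean plus 3 SD of compounds within the control limits, set per campaign, cut at about 38% in these data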;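 also: 0% = DMSO wells and 100% = medium only without gametocytes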
# Hsp70 activator – Hsp70 transcriptional activation, primary screen; HeLa Hsp70 promoter luciferase reporter, luminescence; scaled: vehicle 0, proteasome-inhibitor control 100%; activation, % at 10 µM; 200,000 compounds, 0.04% hits; AID 1203;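 active = activation above the mean across all tested compounds plus 3 SD, cutoff set per campaign, cut at about 5.5% in these data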;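 also: 100% = MG132 at 30 µM as the positive control and 0% = DMSO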
# Wee1 stabilizer – human Wee1 degradation inhibition, primary screen. HeLa Luc-Wee1K328M stability, luciferase luminescence; 100% = proteasome inhibitor MG132 effect. AID 1321. P30291. reporter increase, % at 5 µM. 220,000 compounds, 1.2% hits;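 active = activation above the mean of all tested compounds plus 3 SD, set per screening run, cut at about 8.8% in these data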;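 also: cells exposed to compound for 20 h before luminescence read; 0% = DMSO alone and 100% = MG132 at 30 µM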
# The depositor's hits bear a star; . = no result shown.
SMILES,MDM2 E3 inh,Pf gamet viab,Hsp70 activator,Wee1 stabilizer
CCOC(=O)c1ccc(OCCOc2cccc(C)c2)cc1,.,-5,.,.
CCc1ccc(-c2cc(C(=O)Nn3cnnc3)c3ccccc3n2)cc1,-9,39*,-1,-4
COc1cc(/C=N/N=C(\N)c2nonc2N)ccc1O,-19,13,0,-1
Nc1ccccc1Nc1cc(-c2ccccc2)nn1-c1ccccc1,-8,6,0,-1
CCOC(=O)c1cnc2c(C)c(C)ccc2c1NCCN1CCOCC1,.,-6,.,.
NS(=O)(=O)c1ccc(NC(=S)NC2CC2)cc1,-1,.,0,0
Cc1ccc(NC(=O)CSc2nnc(CNC(=O)c3cccs3)o2)cc1,-8,-4,0,-1
O=C(CN1CCCCC1)NC(=O)NCc1ccccc1,38*,18,0,-2
Cc1csc(SCC(=O)NCc2ccccc2)n1,-1,-14,0,2
Cc1ccc(S(=O)(=O)N2CCN(C(=O)CCC(=O)NCc3ccc(F)cc3)CC2)cc1,3,21,0,9.4*
CC1CCc2nc(NC(=O)C3CCCO3)sc2C1 (centres undefined),-18,1,0,9.7*
CCOC(=O)N1CCN(C(=O)c2oc3ccc(S(=O)(=O)N4CC(C)CC(C)C4)cc3c2C)CC1 (centres undefined),-18,15,0,0
CC1CCCN(CC(O)CN)C1 (centres undefined),0,47*,0,3
CCC1=[N+](CC(=O)c2ccc(C)cc2)CCn2c(C)ccc21,-15,.,0,-1
Cc1cc([N+](=O)[O-])cc(/C=N\NC(=O)C2COc3ccccc3O2)c1O (centres undefined),0,3,.,-5
COc1ccc(NS(=O)(=O)c2ccc(Cl)c(N)c2)cc1Br,-3,3,0,-1
CC(C)(C)c1nnc(NS(=O)(=O)c2ccc(F)cc2)s1,.,8,.,.
COc1ccc(-c2csc(C)n2)cc1,.,.,0,9.0*
COc1ccc(NC(=S)N(CCCN2CCOCC2)C(C)c2cc3cccc(OC)c3o2)cc1 (centres undefined),-19,-11,0,1
CSc1ccc(CN(C)Cc2nc3ccccc3c(=O)[nH]2)cc1,.,-29,.,5
CCCCC(=O)NS(=O)(=O)c1ccc(N=NN2CCOCC2)cc1,-7,6,0,1
O=C(NCCNc1nccc(C(F)(F)F)n1)c1cccs1,-16,7,.,9.2*
CCCOc1ccc(N2C(=O)CC(N3CCN(CCN=CC4C(=O)CC(C)(C)CC4=O)CC3)C2=O)cc1 (centres undefined),-7,-34,0,0
Cc1ccc2c(c1)C1CN(C)CCC1N2C(=O)COc1ccc(N(C)S(=O)(=O)c2cccs2)cc1 (centres undefined),-3,3,.,1
CCCOc1ccc(/C=N\NC(=O)CCc2n[nH]c(=O)[nH]c2=O)cc1OC,10,-3,1,9.6*
SMILES,MDM2 E3 inh,Pf gamet viab,Hsp70 activator,Wee1 stabilizer
C[C@@H]1COC(=O)[C@@H](Cc2ccc(F)cc2)C/C=C\C[C@@H](CC(=O)N[C@H](CO)Cc2ccccc2)C(=O)N1,.,22,.,.
CC(=O)OCC(=O)NCc1ccc2c(c1)OCO2,-17,.,0,1
CCN1CCN(CCCNC(=O)c2cn(CCOC)c(=O)c3c2c2ccccc2n3C)CC1,-21,.,0,-2
O=C(CSc1nnc(-c2ccc(F)cc2)c2ccccc12)Nc1ccccc1,-3,8,0,10*
NS(=O)(=O)c1ccccc1,.,-16,.,14*
Cn1c(=O)[nH]c(=O)c2cc(C(=O)c3cc(F)ccc3O)cnc21,-13,-4,0,10*
Cc1nc2c(sc3nc4c(cc32)COC(C)(C)C4)c(=O)n1CC(=O)NCc1ccco1,-9,.,1,9.3*
COc1cccc(C(=O)CSc2nnc(CNS(=O)(=O)c3ccc(C)cc3)n2C)c1,-2,-6,0,9.7*
CCOC(=O)COc1cccc2c(=O)n(CC(=O)NCc3ccc4c(c3)OCO4)ccc12,-11,.,0,9.6*
Cc1cc(C)c(S(=O)(=O)c2ccccc2)c(OC(=O)c2cc(F)c(F)cc2Cl)n1,35*,-15,0,1
CN(C)c1ccc(P(=O)(OC2CCCCC2)C(O)c2ccccn2)cc1 (centres undefined),-16,9,.,-4
COC(=O)COc1cccc2c(=O)n(CC(=O)NCc3ccc(F)cc3)ccc12,3,.,0,12*
O=C(OCCN(C1=NS(=O)(=O)c2ccccc21)c1ccccc1Cl)c1ccc(Cl)cc1,-18,.,0,9.7*
CS(=O)(=O)c1ccc(C(=O)NC2CCCc3ccccc32)cc1 (centres undefined),-17,.,0,-2
S=c1[nH]nc(-c2cccnc2)n1/N=C/c1ccccc1,-7,2,.,-1
N#CCc1ccc(NC(=O)/C=C/c2ccc([N+](=O)[O-])o2)cc1,18,.,2,9.3*
COc1cccc(CNC(=O)c2cc(COc3c(F)cccc3F)on2)c1,6,-2,0,9.8*
COc1ccc(C(=O)/C(C#N)=N/Nc2cccc([N+](=O)[O-])c2)cc1,-23,-3,0,2
COc1ccccc1NS(=O)(=O)c1cccc(NC(=O)NCCCl)c1,-8,-10,.,11*
c1ccc2oc(C3=NNC(=NC4CC4)SC3)cc2c1,-81,15,0,15*
Cc1ccc(C(=O)N2CCC(C(=O)c3ccc(Cl)cc3)CC2)cc1,.,24,.,.
Nc1nc(Nc2ccccc2F)nc(NCc2ccccc2)c1[N+](=O)[O-],-12,12,.,9.6*
COc1cc(/C=C(\C#N)C(=O)NCc2ccccc2)ccc1OCc1ccc(C(=O)O)cc1,-13,-25,.,11*
Fc1ccc2nc(Nc3ccccc3)sc2c1,-9,.,0,11*
CCc1ccc(OCc2nnc(SCc3ccc(C(=O)O)cc3)o2)cc1,0,4,0,1
SMILES,MDM2 E3 inh,Pf gamet viab,Hsp70 activator,Wee1 stabilizer
CN(C(=O)c1cccc(COc2ccc(Cl)cc2Cl)c1)c1ccccc1,46*,-2,0,3
Cc1ccc(C(=O)COc2cc(C)nc3nncn23)cc1,-12,-18,.,-2
Cc1cc(Br)ccc1SCC(=O)OCC(=O)NC1CC1,-9,20,0,10*
CCSc1nc2ccccc2n1C(=O)/C=C\c1ccc(OC)c(OC)c1,43*,.,0,-3
Cc1cccc(N(CC(=O)N/N=C/c2ccc(C(=O)O)cc2)S(=O)(=O)c2ccccc2)c1C,.,-23,.,.
COc1ccccc1NC(=O)c1ccccc1Oc1ccccc1,.,-20,.,.
COc1ccccc1CNC(=O)/C=C/c1ccc(S(=O)(=O)NCc2ccco2)cc1,3,.,-1,-3
O=C(CSc1nnnn1Cc1ccccc1)Nc1ccccc1,.,13,.,9.3*
COc1ccc(O)c(C(=O)CC(=O)c2ccccc2C)c1,-13,.,0,8.9*

# Source: PubChem BioAssay (several laboratories)
